# Results: ChEMBL document CHEMBL1124534, “Synthesis, mechanism of action, and biological evaluation of mitosenes” (1989)
# Legend:
# A204 = assay: In vitro antitumor activity against A204 rhabdomyosarcoma tumor cell line was determined; assay type: functional; conditions: Homo sapiens, read-out: ID50 (the source's name)
# In short: (§1)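 Cell growth inhibition in vitro measured by the PIT method, with mitomycin C as positive reference.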
# L1210 = assay: In vitro antitumor activity against L1210 lymphocytic leukemia tumor cell line was determined; assay type: functional; conditions: Mus musculus, read-out: ID50 (the source's name)
# In short: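 Inhibition of L1210 leukemia colony formation in vitro, with mitomycin C as positive reference.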
# Mus musculus [1] = assay: Body wieght treated/body weight untreated controls of compound (6 mg/kg) was evaluated in vivo for antitumor activity against MAC 16 in female NMRI mice on day 12; assay type: functional
# Mus musculus [2] = assay: Body wieght treated/body weight untreated controls of compound (6 mg/kg) was evaluated in vivo for antitumor activity against MAC 16 in female NMRI mice on day 4; assay type: functional
# Mus musculus [3] = assay: Mean relative body weight change of treated / mean relative body weight change of control when compound (2 mg/kg/day) administered to inhibit growth of human tumor xenograft GXF 97 was reported at day 14 in nude mice; assay type: functional
# Mus musculus [4] = assay: Mean relative body weight change of treated / mean relative body weight change of control when compound (2 mg/kg/day) administered to inhibit growth of human tumor xenograft GXF 97 was reported at day 28 in nude mice; assay type: functional
# Mus musculus [5] = assay: Percentage change in body weight [(day 6 - day 1)/ day 1] for antitumor activity against P388 Leukemia in CD2 mice at fractioned dose treatment of 1 mg/kg; assay type: functional
# In short: (§2)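 Mouse P388 leukemia model. Drugs were given intraperitoneally, either as a single injection or once daily for 9 consecutive days (fractioned schedule). Outcomes were median survival time in days, %T/C, and % body weight change.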
# Mus musculus [6] = assay: Percentage change in body weight [(day 6 - day 1)/ day 1] for antitumor activity against P388 Leukemia in CD2 mice at fractioned dose treatment of 3 mg/kg; assay type: functional; in short: as §2
# Mus musculus [7] = assay: Percent change in body weight [(day 6 - day 1)/ day 1] when P388 Leukemic CD2 mice were treated with a compound (6 mg/Kg); assay type: functional
# Mus musculus [8] = assay: Mean relative body weight change of treated / mean relative body weight change of control when compound (2 mg/kg/day) administered to inhibit growth of human tumor xenograft GXF 97 was reported at day 21 in nude mice; assay type: functional
# Mus musculus [9] = assay: Median survival time in days for antitumor activity against P388 Leukemia in CD2 mice at a single dose treatment of 6 mg/kg; assay type: functional
# In short: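 P388 leukemia-bearing mice were given one intraperitoneal injection. The read-out was median survival time in days, reported alongside %T/C and % body weight change.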
# Mus musculus [10] = assay: Median survival time in days for antitumor activity against P388 Leukemia in CD2 mice at fractioned dose treatment of 1 mg/kg; assay type: functional
# In short: (§3)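 P388 leukemia-bearing mice were dosed intraperitoneally once daily for 9 consecutive days (fractioned schedule). The read-out was median survival time in days, reported alongside %T/C and % body weight change.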
# Mus musculus [11] = assay: Median survival time in days for antitumor activity against P388 Leukemia in CD2 mice at fractioned dose treatment of 3 mg/kg; assay type: functional; in short: as §3
# Mus musculus [12] = assay: Percent inhibition of compound (50 mg/Kg) was evaluated in vivo for antitumor activity against MAC 13 in female NMRI mice on day 29; assay type: functional
# In short: (§4)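 MAC 13 in female NMRI mice. Drugs were given in arachis oil BP by ip route on day 2 or day 29. % inhibition was derived from treated/untreated control tumor weight (volume); a negative value indicates stimulation.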
# Mus musculus [13] = assay: Percent inhibition of compound (6 mg/kg) was evaluated in vivo for antitumor activity against MAC 13 in female NMRI mice on day 2; assay type: functional; in short: as §4
# Mus musculus [14] = assay: Percent T/C ([…]) for antitumor activity against P388 Leukemia in CD2 mice at a single dose treatment of 6 mg/kg; assay type: functional
# In short: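 P388 leukemia mice given a single intraperitoneal injection. Median survival time (days) and body weight change were recorded. %T/C was derived from the survival of treated versus control mice.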
# Mus musculus [15] = assay: Percent T/C ([…]) for antitumor activity against P388 Leukemia in CD2 mice at fractioned dose treatment of 1 mg/kg; assay type: functional
# In short: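 P388 leukemia mice dosed intraperitoneally once daily for 9 consecutive days. Median survival time (days) and body weight change were recorded. %T/C was based on survival of treated versus control mice.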
# Mus musculus [16] = assay: Percent T/C ([…]) for antitumor activity against P388 Leukemia in CD2 mice at fractioned dose treatment of 3 mg/kg; assay type: functional; in short: as §2
# Mus musculus [17] = assay: Relative tumor size on day 28 was reported when compound (2 mg/kg/day) administered to inhibit growth of human tumor xenograft GXF 97 in nude mice; assay type: functional
# In short: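 GXF 97 human gastric xenograft grown subcutaneously in nude mice for 24 days, then mice randomized; treatment began 1 day later. Fractioned ip injections on days 1-4, or single iv injection on day 1; 4-5 mice per group. Tumor size from length and width; relative tumor size (% of controls) read at day 28.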
# Mus musculus [18] = assay: Compound (40 mg/Kg) was evaluated in vivo for antitumor activity against MAC 16 in female NMRI mice on day 12 and ratio of tumor weight of treated to that of control was determined; assay type: functional
# Mus musculus [19] = assay: Compound (40 mg/Kg) was evaluated in vivo for antitumor activity against MAC 16 in female NMRI mice on day 29 and ratio of tumor weight of treated to that of control was determined; assay type: functional
# Mus musculus [20] = assay: Compound (6 mg/Kg) was evaluated in vivo for antitumor activity against MAC 16 in female NMRI mice on day 4 and ratio of tumor weight of treated to that of control was determined; assay type: functional
# WiDr = assay: In vitro antitumor activity against WiDr colon carcinoma tumor cell line was determined; assay type: functional; conditions: Homo sapiens, read-out: ID50 (the source's name); in short: as §1
# Mus musculus [21] = assay: Ability of administered compound (2 mg/kg/day) to inhibit growth of human tumor xenograft GXF 97 was assessed on day 14 in nude mice
# Mus musculus [22] = assay: Ability of administered compound (2 mg/kg/day) to inhibit growth of human tumor xenograft GXF 97 was assessed on day 21 in nude mice
# Mus musculus [23] = assay: Ability of intravenously administered compound (2 mg/kg, single dose) to inhibit growth of human tumor xenograft GXF 97 was assessed on day 28 in nude mice
# Mus musculus [24] = assay: Compound (6 mg/Kg) was evaluated in vivo for antitumor activity against MAC 13 in female NMRI mice on day 2 and ratio of tumor weight of treated to that of control was determined
compound,measurement,setting,value
CO[C@@]12[C@H](COC(N)=O)C3=C(C(=O)C(C)=C(N)C3=O)N1C[C@@H]1N[C@@H]12 [MITOMYCIN],IC50,A204,0.02 µg/mL
same,IC50,L1210,0.031 µg/mL
same,BW,Mus musculus [1],96%
same,BW,Mus musculus [2],106%
same,BWC,Mus musculus [3],108.9%
same,BWC,Mus musculus [4],108.4%
same,BWC,Mus musculus [5],-5.4%
same,BWC,Mus musculus [6],-8%
same,BWC,Mus musculus [7],-18.1%
same,BWC,Mus musculus [8],108.5%
same,MST,Mus musculus [9],21 days
same,MST,Mus musculus [10],34 days
same,MST,Mus musculus [11],21 days
same,I,Mus musculus [12],92.6%
same,I,Mus musculus [13],88.4%
same,T/C,Mus musculus [14],191%
same,T/C,Mus musculus [15],309%
same,T/C,Mus musculus [16],191%
same,Relative TS,Mus musculus [17],17%
same,T/C,Mus musculus [18],81%
same,T/C,Mus musculus [19],7.4%
same,T/C,Mus musculus [20],60%
same,IC50,WiDr,0.031 µg/mL
same,T/C,Mus musculus [21],9.9%
same,T/C,Mus musculus [22],4.1%
same,T/C,Mus musculus [23],2.6%
same,T/C,Mus musculus [24],11.6%
